Measurements published in ChEMBL document CHEMBL5154854, “Identification of a Vitamin-D Receptor Antagonist, MeTC7, which Inhibits the Growth of Xenograft and Transgenic Tumors In Vivo” (J Med Chem, 2022).
Calls of active or inactive are those of the source. No cut-off for these calls is given here.

Assays:
[1] = molecular target: T1, Vitamin D3 receptor (Homo sapiens) (UniProt P11473); assay: Antagonist activity at VDR in human 2008 cells assessed as suppression of importin-4 expression at 250 nM incubated for 12 to 18 hrs by western blot analysis relative to control; format: cell-based; settings: filed as antagonist, time 12-18 hrs
T1 sequence (whole entry): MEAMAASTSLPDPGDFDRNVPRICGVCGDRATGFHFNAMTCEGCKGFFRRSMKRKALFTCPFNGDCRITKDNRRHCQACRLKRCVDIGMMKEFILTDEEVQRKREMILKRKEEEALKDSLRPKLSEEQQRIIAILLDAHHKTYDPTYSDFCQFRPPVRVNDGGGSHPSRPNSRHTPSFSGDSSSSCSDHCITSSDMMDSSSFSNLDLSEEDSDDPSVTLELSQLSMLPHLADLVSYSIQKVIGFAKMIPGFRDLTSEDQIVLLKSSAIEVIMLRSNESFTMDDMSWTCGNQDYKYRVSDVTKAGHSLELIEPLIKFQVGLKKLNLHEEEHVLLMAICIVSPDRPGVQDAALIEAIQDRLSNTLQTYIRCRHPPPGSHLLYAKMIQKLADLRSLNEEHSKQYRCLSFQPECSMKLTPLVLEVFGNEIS
Outline: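 2008 ovarian cancer cells exposed 250 nM, 18 h; immunoblot with loading control (GAPDH for RXR-α, α-tubulin for Importin-4); band densitometry normalized to loading control.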

IGROV-1 = assay: Cytotoxicity against human IGROV-1 cells assessed as reduction in cell viability incubated for 24 hrs by MTS assay; format: functional, cell-based; settings: dose 0.25-1.25 µM, DDE = dose-dependent effect
Outline: (§1)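 Ovarian lines seeded 5,000 cells/well, attached overnight, treated 24 h in complete medium (DMSO ≤0.2%); MTS reagent 1:10 in fresh RPMI 2–4 h, absorbance 490 nm; triplicate, % of DMSO-treated cells.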

[2] = Toxicity in TH-MYCN +/+ transgenic neuroblastoma 129x1/SvJ.Tg (TH-MYCN)41Waw/Nci mouse model assessed as effect on CD11b+ cells population at 10 mg/kg, ip qd by flow cytometry; format: organism-based; settings: in vivo
Outline: (§2)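 Immune cells isolated from TH-MYCN tumor-bearing mice treated with vehicle or compound; CD45+, CD4+, CD8+, macrophage, patrolling monocyte/DC and CD11b+ populations quantified by flow cytometry with characterized markers.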

[3] = Anti-tumor activity against human SK-OV-3 cells xenografted in nude mouse assessed as animal survival at 10 mg/kg, ip measured upto 36 days; settings: SK-OV-3, 864 h
[4] = Toxicity in TH-MYCN +/+ transgenic neuroblastoma 129x1/SvJ.Tg (TH-MYCN)41Waw/Nci mouse model assessed as effect on CD4+ cells population at 10 mg/kg, ip qd by flow cytometry; format: organism-based; settings: in vivo; outline: as §2
SK-OV-3 = assay: Cytotoxicity against human SK-OV-3 cells assessed as reduction in cell viability incubated for 24 hrs by MTS assay; format: functional, cell-based; settings: dose 0.25-1.25 µM, DDE = dose-dependent effect; outline: as §1
D283 Med [5] = assay: Anti-tumor activity against human D283 Med cells xenografted in NSG mouse assessed as reduction in tumor size at 10 mg/kg, ip measured on day 12; format: functional, organism-based; settings: time 12.0 day
Outline: (§3)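 NSG mice implanted subcutaneously with 1 million D283, PANC-1 or BXPC-3 cells in matrigel/DMEM 1:1; once palpable, 10 mg/kg IP M–F vs vehicle; volume (length × width2)[…], % change; endpoint 2000 mm3; tumors excised and weighed; unpaired t-test.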

OVCAR-8 = assay: Cytotoxicity against human OVCAR-8 cells assessed as reduction in cell viability incubated for 24 hrs by MTS assay; format: functional, cell-based; settings: dose 0.25-1.25 µM, DDE = dose-dependent effect; outline: as §1
SH-EP1 = assay: Cytotoxicity against human SH-EP1 cells assessed as reduction in cell viability incubated for 48 hrs by MTS assay; format: functional, cell-based; settings: dose 0.1-10 µM, DDE = dose-dependent effect
Outline: (§4)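 Neuroblastoma lines seeded 5,000 cells/well, attached overnight, treated 48 h in complete medium (DMSO ≤0.2%); MTS reagent 1:10 in fresh RPMI 2–4 h, absorbance 490 nm.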

LA-N-5 = assay: Cytotoxicity against human LA-N-5 cells assessed as reduction in cell viability incubated for 48 hrs by MTS assay; format: functional, cell-based; settings: dose 0.1-10 µM, DDE = dose-dependent effect; outline: as §4
2008 [6] = assay: Induction of apoptosis in human 2008 cells assessed as cleaved PARP1 expression levels at 250 nM incubated for 18 hrs by western blot analysis (reference value: 4%); format: functional
BE(2)-C = assay: Cytotoxicity against human BE2C cells assessed as reduction in cell viability incubated for 48 hrs by MTS assay; format: functional, cell-based; settings: dose 0.1-10 µM, DDE = dose-dependent effect; outline: as §4
[7] = molecular target: T1, Vitamin D3 receptor (Homo sapiens); assay: Antagonist activity at VDR in human BE2C cells assessed as reduction in MYCN expression at 1 uM incubated for 24 hrs by western blot analysis relative to control; format: cell-based; settings: filed as antagonist
Outline: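 BE(2)-C cells given 1 μM for 24 h; immunoblot with β-actin or α-tubulin loading control; normalized densitometry.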

SH-SY5Y [8] = assay: Cytotoxicity against human SH-SY5Y cells assessed as reduction in cell viability incubated for 48 hrs by MTS assay; format: functional, cell-based; settings: dose 0.1-10 µM, DDE = dose-dependent effect; outline: as §4
Tumor cell line = assay: Cytotoxicity against tumor cells in TH-MYCN +/+ transgenic neuroblastoma 129x1/SvJ.Tg (TH-MYCN)41Waw/Nci mouse model assessed as reduction in viability of tumor spheres measured after 3 days by light microscopy; format: functional, cell-based; settings: dose 1-4 µM, time 3.0 day, DDE = dose-dependent effect
Outline: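 Tumor cells mechanically dissociated from tumors of three homozygous TH-MYCN mice, grown as spheres in RPMI1640 with 20% FBS, 2-mercaptoethanol, pyruvate and NEAA; treated 3 days; viability by MTS; spheres imaged by light microscopy.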

D283 Med [9] = assay: Anti-tumor activity against human D283 Med cells xenografted in NSG mouse assessed as reduction in tumor volume at 10 mg/kg, ip measured on day 12; format: functional, organism-based; settings: time 12.0 day; outline: as §3
[10] = Toxicity in TH-MYCN +/+ transgenic neuroblastoma 129x1/SvJ.Tg (TH-MYCN)41Waw/Nci mouse model assessed as effect on macrophage population at 10 mg/kg, ip qd by flow cytometry; format: organism-based; settings: in vivo; outline: as §2
[11] = Toxicity in TH-MYCN +/+ transgenic neuroblastoma 129x1/SvJ.Tg (TH-MYCN)41Waw/Nci mouse model assessed as effect on CD45+ cells population at 10 mg/kg, ip qd by flow cytometry; format: organism-based; settings: in vivo; outline: as §2
SH-SY5Y [12] = assay: Anti-tumor activity against human SH-SY5Y cells xenografted in NSG mouse assessed as reduction in tumor volume at 10 mg/kg, ip measured for 5 to 10 days; format: functional, organism-based; settings: time 5-10 day
Outline: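 NSG mice, 6–8 weeks, injected subcutaneously in right flank with ES2 (250,000) or SH-SY5Y/BE(2)C (1 million) cells in cold matrigel/serum-free RPMI 1:1. Once palpable, 10 mg/kg IP M–F vs vehicle; volume (length × width2)[…]; BE(2)C and ES2 monitored alternate days; endpoint 2000 mm3; % change in volume, t-test.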

2008 [13] = assay: Cytotoxicity against human 2008 cells assessed as reduction in cell viability incubated for 24 hrs by MTS assay; format: functional, cell-based; settings: dose 0.25-1.25 µM, DDE = dose-dependent effect; outline: as §1
Mus musculus = assay: Anti-tumor activity against tumor cells in TH-MYCN +/+ neuroblastoma 129x1/SvJ.Tg (TH-MYCN)41Waw/Nci mouse model assessed as reduction in tumor weight at 10 mg/kg, ip measured on day 7 by ultrasound imaging analysis; format: functional, organism-based; settings: time 7.0 day
Outline: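 Homozygous TH-MYCN+/+ mice (129×1/SvJ background, genotyped) with spontaneous neuroblastoma dosed IP, vehicle n = 7, 10 mg/kg n = 8, six treatments; a 100 mg/kg group got three. Tumor burden by abdominal ultrasound under 1–3% isoflurane; tumors excised and weighed at end; groups compared by t-test.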

In the case of CC(C)CCC[C@@H](C)[C@H]1CC[C@@H]2[C@]1(C)CCC1[C@]23C=C[C@]2(C[C@@H](OC(=O)CBr)CC[C@]12C)n1c(=O)n(C)c(=O)n13 (stereo partly specified), the fold change (FC) [1] is reported as 0.82, the Activity (IGROV-1) is reported as “Dde” and the Activity [2] is reported as “Non-Toxic”. The survival at 10 mg/kg [3] was 100%, the Activity [4] was “Non-Toxic” and the Activity (SK-OV-3) was “Dde”. The Activity (D283 Med [5]) was “Active”, the Activity (OVCAR-8) was “Dde” and the Activity (SH-EP1) was “Dde”. For the same compound, the Activity (LA-N-5) was “Dde”, the Activity 2008 [6] was 22.8% and the Activity (BE(2)-C) was “Dde”. The fold change (FC) [7] was 0.68, the Activity (SH-SY5Y [8]) was “Dde” and the Activity (Tumor cell line) was “Dde”. The Activity (D283 Med [9]) was “Active”, the Activity [10] was “Non-Toxic” and the Activity [11] was “Non-Toxic”. The Activity (SH-SY5Y [12]) was “Active”, the Activity 2008 [13] was “Dde” and the Activity (Mus musculus) was “Active”.
